Only some compounds are listed: those with a hit (about 3.1% of all), similar ones and a draw of the others.
Yeast life ext: compounds extending yeast replicative lifespan, primary screen, S. cerevisiae, OD615; S. cerevisiae growth with nicotinamide; deaD strain in restrictive glucose medium; inhibition of the nicotinamide effect, % at 10 µM; 0.68% of 130,000 active; AID 775, 2007;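 active = inhibition above a set limit, placed 3 SD over the median of all compounds, cut at about 26% in these data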
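Test system: DeaD-strain S. cerevisiae / Buffer or medium: restrictive glucose medium / Also added: nicotinamide 1.5 mM / Doses: one concentration, 10 µM, DMSO 0.25% / Schedule: 48 h at 30 °C / Signal: OD615 measurement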
RAM inhibit: inhibitors of the yeast RAM network, primary screen, dse1pr::URA3 reporter, 5-FOA selection; AID 868, 2007; 1.8% of 190,000 active; inhibition, % at 50 µM; S. cerevisiae dse1pr::URA3 reporter, 5-FOA growth OD615, 2 d; analog-sensitive cbk1-as2 kinase mutant strain;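 active = inhibition above a set limit, 3 SD over mean compound inhibition, cut at about 8.4% in these data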;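 also: inhibition rescues growth on 5-FOA so higher OD means more RAM inhibition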
Insulin prom up: insulin promoter activators in MIN6 cells, imaging, high-content screening, mouse beta cells. 0.3% of 190,000 active. z-score at 5 µM. MIN6 insulin promoter-GFP reporter; hits give high values;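 active = z-score above 3 at 5 µM with at least 500 cells counted in the well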
Yeast growth inh: growth inhibitors of yeast BB579 in restrictive medium, primary screen, yeast lifespan-shortening project, S. cerevisiae | OD615, 48 h | inhibition, % at 10 µM | 0.51% of 140,000 active;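 active = inhibition above a set limit, 3 SD over the mean compound inhibition, cut at about 44% in these data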
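Assay system – yeast BB579 (DeaD) · Dosing – single compound dose of 10 µM, 0.25% DMSO final · Detection – OD615 turbidity measurement · Buffer or medium – CSMM-D restrictive synthetic medium containing dextrose (glucose) · Benchmarks – positive control amphotericin B 10 µg/mL · Incubation – 48 h exposure, 30 °C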
Insulin prom inh: inhibitors of insulin promoter-driven GFP, primary screen, imaging, TRM-6 cells, eGFP reporter, cell count; reporter expression induced with tamoxifen; inhibition, % at 2 µM; 0.9% of 130,000 active;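 active = inhibition above the mean plus 3 SD, with well images judged a real hit on visual review, cut at about 60% in these data, passing the limit was not always enough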
Each line names hits and unclear results; the compound was inactive in the other large screens.

COc1cccc(CC(=O)Nc2ccc3nc(C)sc3c2)c1	Yeast growth inh 79
O=C(Nc1nc(-c2ccccn2)cs1)c1ccc(Cl)s1	Yeast growth inh 95 (no result: Insulin prom inh)
COc1ccc(N2CCN(S(=O)(=O)c3ccc(OC)cc3)CC2)cc1	none (no result: Yeast life ext, Insulin prom up)
Cc1ccc(C)c(S(=O)(=O)NCc2ccc(C(=O)N3CCCCCC3)cc2)c1	Insulin prom inh 77
COc1ccc(N/C=C/c2nc(SC)nnc2C)cc1	none (no result: Yeast life ext, Yeast growth inh, Insulin prom inh)
O=C1c2ccccc2C(=O)c2c1cccc2N1CCOCC1	Yeast growth inh 57 (no result: Insulin prom inh)
CCc1ccc(S(=O)(=O)c2nnn3c2nc(NCCNC(C)=O)c2ccccc23)cc1	Insulin prom inh 83 (no result: Yeast life ext, Yeast growth inh)
O=C(COC(=O)CCc1ccc(S(=O)(=O)N2CCOCC2)cc1)NC1CCCC1	none (no result: Insulin prom inh)
O=c1c2ccccc2sn1-c1cc(S(=O)(=O)N2CCOCC2)ccc1N1CCOCC1	RAM inhibit 9.2
COc1ccc2nc(SCCC(=O)O)cc(C)c2c1	none (no result: Yeast life ext, RAM inhibit, Yeast growth inh, Insulin prom inh)
Cn1c(=S)n(C)c2ccccc21	none (no result: Yeast life ext, Insulin prom up, Yeast growth inh)
O=C(c1ccco1)N(Cc1ccc([N+](=O)[O-])cc1)c1ccc(Br)cc1	RAM inhibit 8.4
Nc1cc2c(cc1C(=O)c1ccccc1)OCCO2	none
CCCCNc1nc2c(S(=O)(=O)c3ccccc3)nnn2c2ccccc12	none (no result: Yeast life ext, Yeast growth inh, Insulin prom inh)
Cc1ccnc(N2C(=O)CSC2c2ccc(Cl)cc2)c1 (configuration not stated)	none
O=C(Nc1nc(-c2ccc(Cl)s2)cs1)c1cccs1	none (no result: Insulin prom inh)
CC(C)=C(C#N)c1nc2ccccc2s1	none
CCN1CCc2c(OCC(=O)Nc3ccc4c(c3)OCCO4)cccc2C1=O	none (no result: Yeast life ext, Yeast growth inh)
COCCCNc1c2c3c(cccc3[nH]c1=O)C(=O)c1ccccc1-2	Yeast life ext 34.7 (no result: Insulin prom up, Insulin prom inh)
COc1cccc(-c2ccc(-c3noc(-c4cccs4)n3)c(OC)n2)c1	none
CC1(C)Cn2c(nnc2-c2cccc(O)c2)S1	Insulin prom inh 91
Cc1nc(C)c(-c2csc(Nc3cccnc3)n2)s1	Insulin prom inh 87
COc1ccc(CCNC(=O)CSc2nc(-c3ccco3)cc(C(F)(F)F)n2)cc1OC	none
Cc1ccc(COC(=O)c2nn(C)c(=O)c3ccccc23)cc1	none (no result: Yeast life ext, Yeast growth inh)
O=C(CC12CC3CC(CC(C3)C1)C2)NCC(=O)N1CCc2ccccc2C1	Insulin prom up 3.3
O=C(CSc1nnc(-c2ccco2)c(-c2ccco2)n1)c1ccccc1	RAM inhibit 10.1 (no result: Yeast life ext, Yeast growth inh)
CCCn1nc(-c2ccccc2)c2nc3ccccc3nc21	RAM inhibit 9.6 (no result: Insulin prom inh)
C/C(=N\Nc1ccc(Cl)c(Cl)c1)c1ccc(-n2ccnc2)cc1	Yeast growth inh 95
O=C(Nc1ccc(Br)cc1)N1CCCCC1	none (no result: Yeast life ext, Yeast growth inh, Insulin prom inh)
COc1cc(/C=C(\C#N)C(=O)NCC2CCCO2)ccc1OC(C)C (configuration not stated)	Insulin prom inh 70
N#Cc1c(-n2cccc2/C=N/O)sc2c1CCCC2	Insulin prom inh 71
O=C1/C(=N\S(=O)(=O)c2cccs2)C([n+]2cccc(Cc3ccccc3)c2)=C([O-])c2ccccc21	Insulin prom up 6.8 (no result: Yeast life ext, RAM inhibit, Yeast growth inh, Insulin prom inh)
CC1=NNC(=O)C1CC(=O)N/N=C/C(Br)=C/c1ccccc1 (configuration not stated)	none (no result: Yeast life ext, RAM inhibit, Yeast growth inh, Insulin prom inh)
COc1cccc(C(=O)Nc2cccc(C(=O)N3CCOCC3)c2)c1	none
CCCSc1ccc(-c2nn(-c3ccccc3)cc2/C=C(/C#N)C(=O)N2CCOCC2)cc1	RAM inhibit 8.8 (no result: Insulin prom inh)
O=C(O)CCC(=O)Nc1ccc(Sc2ccc([N+](=O)[O-])cc2)cc1	none
O=C(NC1CC1)C1=C[C@@H](c2c[nH]c3ccccc23)C[C@@H](OCCCCO)O1	none (no result: Yeast life ext, RAM inhibit, Yeast growth inh, Insulin prom inh)
O=C(CCCSc1ccccc1)Nc1nc(-c2ccccn2)cs1	Yeast growth inh 57
CC(C)c1ccccc1NC(=O)COC(=O)CCN1C(=O)/C(=C\C=C\c2ccccc2)SC1=S	none
